In ChEMBL document CHEMBL1124792, “Synthesis and structure-activity relationships of 5-substituted 6,8-difluoroquinolones, including sparfloxacin, a new quinolone antibacterial agent with improved potency” (1990) one finds MIC and ED50 data, which are given here for 7 compounds.

Holding throughout (assay type): functional
Experiment [1] deals with Escherichia coli. Nature of the experiment: In vitro antibacterial activity against Escherichia coli P-5101. The method, boiled down: (§1)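 Two-fold agar dilution MIC on Mueller-Hinton agar (pH 7.4), following the Japan Society of Chemotherapy MIC Committee method. Inoculum was about 10⁶ CFU, and growth was read after 20 h at 37 °C. MIC is reported in µg/mL.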
Experiment [2] concerns Pseudomonas aeruginosa. Nature of the experiment: In vitro antibacterial activity against Pseudomonas aeruginosa IFO 3445. The method, boiled down:
as §1

Experiment [3] has as its system Klebsiella pneumoniae. Nature of the experiment: In vitro antibacterial activity against Klebsiella pneumoniae 13. In outline:
as §1

Experiment [4] deals with Escherichia coli. Briefly: In vitro antibacterial activity against Escherichia coli NIHJ JC-2. The method, boiled down:
as §1

Experiment [5] is filed under the species Mus musculus. Nature of the experiment: Oral efficacy against Pseudomonas aeruginosa 12 on Systemic Infections in Mice. In outline: (§2)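 Groups of at least 10 male Std-ddY mice (20 ± 2 g) were infected ip, with S. pyogenes A65 at 3×10^7 cells or P. aeruginosa 12 at 4×10^3 cells. Compounds were suspended in 0.2% sodium carboxymethylcellulose and given orally at 0 and 6 h postinfection. The result is reported as ED50 in mg/kg.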

The subject of experiment [6] is Enterococcus faecalis. Briefly: In vitro antibacterial activity against Streptococcus faecalis 2473. The method, boiled down:
as §1

The species entered for experiment [7] is Mus musculus. Briefly: Oral efficacy against Streptococcus pyogenes A65 on Systemic Infections in Mice. The method, boiled down: as §2
The test system of experiment [8] is Moraxella bovis. Briefly: In vitro antibacterial activity against glucose nonfermenter Moraxella bovis P-7101. The method, boiled down:
as §1

The subject of experiment [9] is Pseudomonas aeruginosa. Briefly: In vitro antibacterial activity against Pseudomonas aeruginosa 12. The method, boiled down: as §1
The test system of experiment [10] is Enterobacter cloacae. Nature of the experiment: In vitro antibacterial activity against Enterobacter cloacae 963.
The subject of experiment [11] is Staphylococcus epidermidis. Nature of the experiment: In vitro antibacterial activity against Streptococcus epidermis 8. In outline: as §1
Experiment [12] concerns Streptococcus pyogenes. Briefly: In vitro antibacterial activity against Streptococcus pyogenes A65. In outline:
as §1

Experiment [13] has as its system Staphylococcus aureus. Briefly: In vitro antibacterial activity against Staphylococcus aureus 50774. In outline:
as §1

For experiment [14], the system named is Serratia marcescens. Nature of the experiment: In vitro antibacterial activity against Serratia marcescence S-9. The method, boiled down:
as §1

Experiment [15] deals with Staphylococcus aureus. Briefly: In vitro antibacterial activity against Staphylococcus aureus 209P JC-1. In outline:
as §1

Experiment [16] concerns Serratia marcescens. Nature of the experiment: In vitro antibacterial activity against Serratia marcescens S-9. In outline:
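MIC (µg/mL) by 2-fold agar dilution on Mueller-Hinton agar (pH 7.4), following the Japan Society of Chemotherapy MIC Committee method. Inoculum of about 10⁶ CFU. Growth was read after 20 h at 37 °C.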

In experiment [17] the test system is Serratia marcescens. Briefly: In vitro antibacterial activity against Serratia marcescene S-9. In outline:
as §1

Converted amounts (≈) assume the structure as drawn.

By MIC is commonly meant the smallest concentration in the dilution series that meets the test's criterion for growth inhibition. High values mean weaker potency, low ones greater potency. In general, ED50 refers to the midpoint of the dose-response relation. As to `C[C@@H]1CN(c2c(F)c(N)c3c(=O)c(C(=O)O)cn(C4CC4)c3c2F)C[C@H](C)N1C`, the MIC was found to be 0.0125 mg/L (≈ 0.0308 µM) in experiment [1]; 0.78 mg/L (≈ 1.92 µM) in experiment [2]; 0.1 mg/L (≈ 0.246 µM) in [3]; 0.025 mg/L (≈ 0.0615 µM) in experiment [4]; 0.39 mg/L (≈ 0.96 µM) in [6]; 0.78 mg/L (≈ 1.92 µM) in experiment [8]. In addition, the minimal inhibitory concentration (MIC) came to 0.39 mg/L (≈ 0.96 µM) in experiment [9]; 0.05 mg/L (≈ 0.123 µM) in [10]; 0.05 mg/L (≈ 0.123 µM) in [11]; 0.39 mg/L (≈ 0.96 µM) in experiment [12]; 0.025 mg/L (≈ 0.0615 µM) in experiment [13]; 0.2 mg/L (≈ 0.492 µM) in experiment [14]. Moreover, in [15], the MIC was 0.05 mg/L (≈ 0.123 µM). Moreover, the ED50 was 2.21 mg/kg in experiment [5] and 5.64 mg/kg in experiment [7].
Consider `CC1CN(c2c(F)c(Cl)c3c(=O)c(C(=O)O)cn(C4CC4)c3c2F)CCN1` (centres undefined), for which the MIC was 0.0125 mg/L (≈ 0.0314 µM) in experiment [1]; 0.78 mg/L (≈ 1.96 µM) in [2]; 0.05 mg/L (≈ 0.126 µM) in experiment [3]; 0.0125 mg/L (≈ 0.0314 µM) in [4]; 0.78 mg/L (≈ 1.96 µM) in experiment [6]; 1.56 mg/L (≈ 3.92 µM) in experiment [8]. Moreover, the MIC in experiment [9] was determined as 0.39 mg/L (≈ 0.98 µM); in [10], 0.05 mg/L (≈ 0.126 µM); in experiment [11], 0.1 mg/L (≈ 0.251 µM); in experiment [12], 0.78 mg/L (≈ 1.96 µM); in experiment [13] it was 0.1 mg/L (≈ 0.251 µM); in experiment [14] it was 0.2 mg/L (≈ 0.503 µM). The same compound displayed a minimum inhibitory concentration (MIC) in [15] of 0.1 mg/L (≈ 0.251 µM). Moreover, in [5], the 50% effect level (ED50) was put at a dose of 1.65 mg/kg.
On to `CN1CCN(c2c(F)c(N)c3c(=O)c(C(=O)O)cn(C4CC4)c3c2F)CC1`, for which the MIC worked out at 0.0125 mg/L (≈ 0.033 µM) in experiment [1]; 1.56 mg/L (≈ 4.12 µM) in experiment [2]; 0.05 mg/L (≈ 0.132 µM) in [3]; 0.0125 mg/L (≈ 0.033 µM) in [4]; 0.78 mg/L (≈ 2.06 µM) in experiment [6]; 0.39 mg/L (≈ 1.03 µM) in [8]. Moreover, the MIC in [9] came out at 0.2 mg/L (≈ 0.529 µM); in [10], 0.025 mg/L (≈ 0.0661 µM); in experiment [16], 0.1 mg/L (≈ 0.264 µM); in [11], 0.05 mg/L (≈ 0.132 µM); in experiment [12], 0.39 mg/L (≈ 1.03 µM); in experiment [13], 0.05 mg/L (≈ 0.132 µM). Further, the lowest concentration to inhibit growth in experiment [15] (MIC) was 0.1 mg/L (≈ 0.264 µM). Moreover, the ED50 stood at 2.18 mg/kg in [5] and 22.9 mg/kg in experiment [7].
With `CC1CN(c2c(F)c(F)c3c(=O)c(C(=O)O)cn(C4CC4)c3c2F)CCN1` (centres undefined), the MIC was determined as 0.0063 mg/L (≈ 0.0165 µM) in experiment [1]; 0.78 mg/L (≈ 2.05 µM) in experiment [2]; 0.05 mg/L (≈ 0.131 µM) in experiment [3]; 0.0125 mg/L (≈ 0.0328 µM) in experiment [4]; 0.2 mg/L (≈ 0.524 µM) in experiment [17]; 3.13 mg/L (≈ 8.21 µM) in [6]. Besides, the MIC in experiment [8] was 1.56 mg/L (≈ 4.09 µM); in [9], 0.78 mg/L (≈ 2.05 µM); in experiment [10], 0.025 mg/L (≈ 0.0656 µM); in experiment [11] it was 0.2 mg/L (≈ 0.524 µM); in experiment [12] it was 1.56 mg/L (≈ 4.09 µM); in experiment [13] it was 0.2 mg/L (≈ 0.524 µM). Besides, the MIC in [15] is 0.2 mg/L (≈ 0.524 µM). The figures for the 50% effective dose (ED50) in experiment [5] and in [7] were 2.46 mg/kg and 17.3 mg/kg, respectively.
For the compound `CN1CCN(c2c(F)cc3c(=O)c(C(=O)O)cn(C4CC4)c3c2F)CC1`, the MIC was 0.0125 mg/L (≈ 0.0344 µM) in [1]; 0.78 mg/L (≈ 2.15 µM) in [2]; 0.05 mg/L (≈ 0.138 µM) in experiment [3]; 0.025 mg/L (≈ 0.0688 µM) in experiment [4]; 0.78 mg/L (≈ 2.15 µM) in [6]; 0.78 mg/L (≈ 2.15 µM) in [8]. Besides, the MIC in experiment [9] stood at 0.39 mg/L (≈ 1.07 µM); in experiment [10], 0.05 mg/L (≈ 0.138 µM); in [16], 0.1 mg/L (≈ 0.275 µM); in experiment [11], 0.1 mg/L (≈ 0.275 µM); in experiment [12], 0.39 mg/L (≈ 1.07 µM); in experiment [13], 0.1 mg/L (≈ 0.275 µM). The compound further gave an MIC in experiment [15] of 0.2 mg/L (≈ 0.55 µM). The values for the ED50 in experiment [5] and in experiment [7] were 2.18 mg/kg and 8.84 mg/kg, respectively.
Regarding `C[C@@H]1CN(c2c(F)c(N)c3c(=O)c(C(=O)O)cn(C4CC4)c3c2F)C[C@@H](C)N1` (relative stereo), the MIC in experiment [1] amounted to 0.0125 mg/L (≈ 0.0319 µM); in [2] it was 0.78 mg/L (≈ 1.99 µM); in experiment [3] it was 0.1 mg/L (≈ 0.255 µM); in experiment [4], 0.0125 mg/L (≈ 0.0319 µM); in [6], 0.39 mg/L (≈ 0.994 µM); in experiment [8], 0.78 mg/L (≈ 1.99 µM). In addition, the minimum inhibitory concentration (MIC) in experiment [9] is 0.78 mg/L (≈ 1.99 µM); in experiment [10], 0.1 mg/L (≈ 0.255 µM); in experiment [11], 0.0125 mg/L (≈ 0.0319 µM); in experiment [12], 0.39 mg/L (≈ 0.994 µM); in [13] it was 0.025 mg/L (≈ 0.0637 µM); in experiment [14], 0.39 mg/L (≈ 0.994 µM). Further, in [15], the MIC was 0.025 mg/L (≈ 0.0637 µM). The ED50 in experiment [5] was determined as 6.33 mg/kg; in [7], 7.38 mg/kg.
As to `C[C@@H]1CN(c2c(F)c(N)c3c(=O)c(C(=O)O)cn(C4CC4)c3c2F)C[C@H](C)N1` [SPARFLOXACIN], the MIC in [1] came to 0.0125 mg/L (≈ 0.0319 µM); in experiment [2], 0.39 mg/L (≈ 0.994 µM); in experiment [3], 0.05 mg/L (≈ 0.127 µM); in [4], 0.0125 mg/L (≈ 0.0319 µM); in experiment [6] it was 0.78 mg/L (≈ 1.99 µM); in [8], 0.39 mg/L (≈ 0.994 µM). Besides, the MIC stood at 0.39 mg/L (≈ 0.994 µM) in [9]; 0.05 mg/L (≈ 0.127 µM) in experiment [10]; 0.05 mg/L (≈ 0.127 µM) in experiment [11]; 0.39 mg/L (≈ 0.994 µM) in [12]; 0.05 mg/L (≈ 0.127 µM) in [13]; 0.2 mg/L (≈ 0.51 µM) in [14]. Moreover, in experiment [15], the MIC worked out at 0.05 mg/L (≈ 0.127 µM). Besides, the ED50 in [5] is 1.57 mg/kg; in experiment [7] it was 3.36 mg/kg.
